This note sets out measurements from ChEMBL document CHEMBL1125750, “Dual antagonists of platelet activating factor and histamine. Identification of structural requirements for dual activity of N-Acyl-4-(5,6-dihydro-11H-benzo [5,6]cyclohepta-[1,2-b]pyridin-11-ylidene)piperidines” (J Med Chem, 1991).

For orientation: Ki means a dissociation constant, usually derived from enzyme kinetics or from competition with a known ligand. High values mean a looser hold on the target, low ones a stronger hold on the target. The term Inhibition denotes the relative decrease from the control value, in per cent. Lower therefore signals a weak effect. One may read the inhibition in vivo as how much of the control response was suppressed. Higher therefore signals strong suppression.

The target of experiment [1] is Histamine H1 receptor (Rattus norvegicus, UniProt P31390). Put plainly: Binding affinity to histamine H1 receptor in rat brain membranes was evaluated using [3H]-pyrilamine as radioligand. It counts as cell membranes.
Experiment [2] deals with Cavia porcellus. Put plainly: Compound tested for its %inhibition of guinea pig bronchospasm at a peroral dose of 10 mg/Kg and after 2 hr followed by iv challenge with 10 ug/Kg of histamine.
For experiment [3], the system named is Cavia porcellus. Put plainly: Compound tested for inhibition of guinea pig bronchospasm at a peroral dose of 10 mg/Kg and after 2 hr followed by iv challenge with 0.4 ug/Kg of PAF. The experiment is classed as functional, Bronchiole.
Experiment [4] deals with Cavia porcellus. Put plainly: Compound tested for its %inhibition of guinea pig bronchospasm at a peroral dose of 10 mg/Kg and after 2 hr followed by iv challenge with 10 ug/Kg of histamine. The source holds these as a separate data set.
For experiment [5], the system named is Cavia porcellus. Put plainly: Compound tested for its %inhibition of guinea pig bronchospasm at a peroral dose of 3 mg/Kg and after 2 hr followed by iv challenge with 0.4 ug/Kg of histamine.
Experiment [6] can be described thus: %inhibition of guinea pig bronchospasm at a peroral dose of 10 mg/kg and after 2 hr followed by iv challenge with 0.4 micro g/kg of PAF. To be noted: Cavia porcellus, Bronchiole, route oral. It counts as functional. The method, boiled down:
(§1)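 Compound given orally 2 h before an iv PAF challenge at 0.4 µg/kg. Values are reported as mean ± standard error of the mean unless noted otherwise, with N animals per determination.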

In experiment [7] the test system is Cavia porcellus. Put plainly: Compound tested for its %inhibition of guinea pig bronchospasm at a peroral dose of 10 mg/kg and after 2 hr followed by iv challenge with 0.4 micro g/kg of histamine. The experiment is classed as functional. To be noted: Bronchiole, route oral.
Experiment [8] deals with Cavia porcellus. Put plainly: Compound tested for its %inhibition of guinea pig bronchospasm at a peroral dose of 10 mg/kg and after 2 hr followed by iv challenge with 0.4 micro g/kg of PAF. The experiment is classed as functional. The settings on record: Bronchiole, route oral. The method, boiled down: as §1

Histamine H1 receptor, sequence (P31390 whole entry): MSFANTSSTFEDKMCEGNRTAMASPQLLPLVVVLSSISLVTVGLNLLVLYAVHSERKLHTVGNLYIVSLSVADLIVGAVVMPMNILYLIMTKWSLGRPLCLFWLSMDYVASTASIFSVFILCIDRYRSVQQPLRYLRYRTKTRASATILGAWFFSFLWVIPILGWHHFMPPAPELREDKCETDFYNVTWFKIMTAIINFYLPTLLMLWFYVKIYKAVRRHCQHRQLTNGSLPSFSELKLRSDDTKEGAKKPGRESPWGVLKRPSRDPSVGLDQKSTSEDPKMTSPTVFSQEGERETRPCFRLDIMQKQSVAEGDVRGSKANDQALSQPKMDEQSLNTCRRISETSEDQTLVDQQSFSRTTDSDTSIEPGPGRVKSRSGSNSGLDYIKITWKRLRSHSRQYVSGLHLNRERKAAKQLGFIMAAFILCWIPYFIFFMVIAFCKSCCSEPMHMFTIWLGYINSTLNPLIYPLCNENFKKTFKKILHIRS

The molecule `CCC(=O)N1CCC(=C2c3ccc(Cl)cc3CCc3cccnc32)CC1` yielded a Ki in experiment [1] of 0.048 µM. The molecule `CC(=O)N(C)CC/C=C1\c2ccc(Cl)cc2CCc2cccnc21` came in with a Ki in experiment [1] of 0.29 µM. Regarding `COc1ccc2c(c1)CCc1cccnc1C2=C1CCN(C(C)=O)CC1`, the Ki in experiment [1] worked out at 1.6 µM. On the same count and under the same terms, the same measure for `CC(=O)N1CCC(=C2c3cc(Cl)c(Cl)cc3CCc3cccnc32)CC1`: 3.1 µM. Regarding `CC(=O)N1CCC(=C2c3ccccc3CCc3cccnc32)CC1`, the values for the Inhibition in experiment [2] and in experiment [3] were 96% and 44%, respectively. In experiment [1], affinity was put at a Ki of 2 µM. `CC(=O)N1CCC(=C(c2ccc(Cl)cc2)c2ccccn2)CC1` had a Ki in experiment [1] of over 6.3 µM. Same read-out and setting: the figure for `O=C(c1ccccc1)N1CCC(=C2c3ccc(Cl)cc3CCc3cccnc32)CC1` is 0.19 µM; for `CC(=O)N(C)CC/C=C1/c2ccc(Cl)cc2CCc2cccnc21` it is 0.85 µM. In experiment [4], `CC(=O)N1CCC(=C2c3ccc(Br)cc3CCc3cccnc32)CC1` registered an Inhibition of 99%. In experiment [1], `CC(=O)N1CCC(=C2c3ccc(C)cc3CCc3cccnc32)CC1` showed a Ki of 0.19 µM. In experiment [1], `CC(=O)N1CCC(=C2c3cc(F)ccc3CCc3cccnc32)CC1` displayed a Ki of 2.9 µM. In experiment [1], `O=CN1CCC(=C2c3ccc(Cl)cc3CCc3cccnc32)CC1` registered a Ki of 0.021 µM. On the same count and under the same terms, the figure for `CCCC(=O)N1CCC(=C2c3ccc(Cl)cc3CCc3cccnc32)CC1` is 0.051 µM; for `CC(=O)N1CCC(=C2c3cc(Cl)ccc3CCc3cccnc32)CC1` it is 1.5 µM. `CC(=O)N1CCC(=C2c3ccccc3CCc3ccccc32)CC1`: the Ki in experiment [1] worked out at 5 µM. As for `CC(=O)C1CCC(=C2c3ccc(Cl)cc3CCc3cccnc32)CC1` (stereo not given), in experiment [1], the Ki was 1.2 µM. `CC(C)(C)C(=O)N1CCC(=C2c3ccc(Cl)cc3CCc3cccnc32)CC1` gave an inhibition constant Ki in experiment [1] of 0.081 µM.

Turning to `CC(=O)N1CCC(=C2c3cc(F)c(F)cc3CCc3cccnc32)CC1`, the Inhibition in experiment [2] is 0%. This molecule also displayed a Ki in experiment [1] of 10 µM. Regarding `CC(=O)N1CCC(=C2c3ccc(F)cc3CCc3cccnc32)CC1`, the Inhibition in experiment [5] came out at 79%. The molecule also displayed a Ki in experiment [1] of 0.72 µM. Consider `CC(=O)N1CCC(=C2c3ccc(O)cc3CCc3cccnc32)CC1`, for which the Ki in experiment [1] was over 6.3 µM. On to `Cc1nnc2n1-c1sc(CCC(=O)N3CCOCC3)cc1C(c1ccccc1Cl)=NC2` [APAFANT], for which the inhibition in vivo at 10 mg/kg in experiment [6] was 99%; in experiment [7] it was 7%; in experiment [8] it was 60%.

Turning to `CN1CCC(=C2c3ccccc3CCc3cccnc32)CC1` [AZATADINE], the Ki in experiment [1] was 0.0039 µM. That is a single-digit nanomolar value.

In the case of `CC(=O)N1CCC(=C2c3ccc(Cl)cc3CCc3cccnc32)CC1` [SCH-37370], the Ki in experiment [1] was 0.32 µM. Moreover, the Inhibition in experiment [4] was determined as 99%.
